≈ marks a conversion by molar mass, not a printed value. Blank lines part the entries; values can stand above or below the compound they belong to. Calls of active or inactive are those of the source. The calls are words filed in the database; no cut-off is given here.
Columns and labels:
Schistosoma japonicum [1] = test: Antischistosomal activity against Schistosoma japonicum larva derived from infected mouse assessed as reduction in larva viability after 72 hrs; assay type: functional, organism-based
How it was run: (§1)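 Worms perfused with cold heparinised HBSS from mice infected percutaneously with S. japonicum cercariae: larvae at 15 days post-infection (260–280 cercariae), adults at 35 days (120–140 cercariae). Five male and female worms per well in 10% calf serum RPMI 1640 with penicillin, streptomycin and amphotericin B. Preincubated 4 h at 37 °C, 5% CO2, then compounds added and viability recorded over 72 h. IC50 taken at 50% survival. DMSO blank.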

Schistosoma japonicum [2] = test: Antischistosomal activity against Schistosoma japonicum imago derived from infected mouse assessed as reduction in imago viability after 72 hrs; assay type: functional, organism-based; how it was run: as §1
Schistosoma japonicum [3] = test: Antischistosomal activity against Schistosoma japonicum imago derived from infected mouse at 20 ug/ml after 72 hrs; assay type: functional, organism-based; how it was run: as §1
Schistosoma haematobium = test: Antischistosomal activity against Schistosoma haematobium imago derived from infected mouse at 20 ug/ml after 72 hrs; assay type: functional, organism-based
Schistosoma mansoni = test: Antischistosomal activity against Schistosoma mansoni imago derived from infected mouse at 20 ug/ml after 72 hrs; assay type: functional, organism-based
[4] = Lipid/water partition coefficient, log P of the compound; assay type: physicochemical
[5] = Dissociation constant, pKa of the compound; assay type: physicochemical
Schistosoma japonicum [6] = test: Antischistosomal activity against Schistosoma japonicum infected in mouse at 25 mg/kg/day, po treated for 5 days measured after day 1 post last dose by ELISA; assay type: functional, organism-based
How it was run: (§2)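 Male mice (20–22 g) infected via abdominal skin with 120–140 S. japonicum cercariae. From day 35 post-infection, dosed orally once daily for 5 days. Venous blood then clotted and centrifuged 15 min at 3500 rpm. Serum tested by triple dot ELISA and scored by spot colour: brown +++, yellow ++, slight yellow +, colourless –. DMSO blank.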

Schistosoma japonicum [7] = test: Antischistosomal activity against Schistosoma japonicum infected in mouse at 50 mg/kg/day, po treated for 5 days measured after day 1 post last dose by ELISA; assay type: functional, organism-based; how it was run: as §2
Schistosoma japonicum [8] = test: Antischistosomal activity against Schistosoma japonicum infected in mouse at 25 mg/kg/day, po treated for 5 days measured after day 2 post last dose by ELISA; assay type: functional, organism-based; how it was run: as §2
Schistosoma japonicum [9] = test: Antischistosomal activity against Schistosoma japonicum infected in mouse at 50 mg/kg/day, po treated for 5 days measured after day 2 post last dose by ELISA; assay type: functional, organism-based; how it was run: as §2
Schistosoma japonicum [10] = test: Antischistosomal activity against Schistosoma japonicum infected in mouse at 25 mg/kg/day, po treated for 5 days measured after day 3 post last dose by ELISA; assay type: functional, organism-based; how it was run: as §2
Schistosoma japonicum [11] = test: Antischistosomal activity against Schistosoma japonicum infected in mouse at 50 mg/kg/day, po treated for 5 days measured after day 3 post last dose by ELISA; assay type: functional, organism-based; how it was run: as §2
Schistosoma japonicum [12] = test: Antischistosomal activity against Schistosoma japonicum infected in mouse at 25 mg/kg/day, po treated for 5 days measured after day 4 post last dose by ELISA; assay type: functional, organism-based; how it was run: as §2
Schistosoma japonicum [13] = test: Antischistosomal activity against Schistosoma japonicum infected in mouse at 50 mg/kg/day, po treated for 5 days measured after day 4 post last dose by ELISA; assay type: functional, organism-based; how it was run: as §2
Schistosoma japonicum [14] = test: Antischistosomal activity against Schistosoma japonicum infected in mouse at 25 mg/kg/day, po treated for 5 days measured after day 5 post last dose by ELISA; assay type: functional, organism-based; how it was run: as §2
Schistosoma japonicum [15] = test: Antischistosomal activity against Schistosoma japonicum infected in mouse at 25 mg/kg/day, po treated for 5 days measured after day 6 post last dose by ELISA; assay type: functional, organism-based; how it was run: as §2
Schistosoma japonicum [16] = test: Antischistosomal activity against Schistosoma japonicum infected in mouse at 50 mg/kg/day, po treated for 5 days measured after day 6 post last dose by ELISA; assay type: functional, organism-based; how it was run: as §2
Schistosoma japonicum [17] = test: Antischistosomal activity against Schistosoma japonicum infected in mouse at 25 mg/kg/day, po treated for 5 days measured after day 7 post last dose by ELISA; assay type: functional, organism-based; how it was run: as §2
Schistosoma japonicum [18] = test: Antischistosomal activity against Schistosoma japonicum infected in mouse at 50 mg/kg/day, po treated for 5 days measured after day 7 post last dose by ELISA; assay type: functional, organism-based; how it was run: as §2
Schistosoma japonicum [19] = test: Antischistosomal activity against Schistosoma japonicum infected in mouse at 25 mg/kg/day, po treated for 5 days measured after day 8 post last dose by ELISA; assay type: functional, organism-based; how it was run: as §2
Schistosoma japonicum [20] = test: Antischistosomal activity against Schistosoma japonicum infected in mouse at 50 mg/kg/day, po treated for 5 days measured after day 8 post last dose by ELISA; assay type: functional, organism-based; how it was run: as §2
Schistosoma japonicum [21] = test: Antischistosomal activity against Schistosoma japonicum infected in mouse at 25 mg/kg/day, po treated for 5 days measured after day 9 post last dose by ELISA; assay type: functional, organism-based; how it was run: as §2
Schistosoma japonicum [22] = test: Antischistosomal activity against Schistosoma japonicum infected in mouse at 50 mg/kg/day, po treated for 5 days measured after day 9 post last dose by ELISA; assay type: functional, organism-based; how it was run: as §2
[23] = Acute toxicity in po dosed mouse infected with Schistosoma japonicum treated for 5 days; assay type: organism-based; details: in vivo
Schistosoma japonicum [24] = test: Antischistosomal activity against Schistosoma japonicum infected in mouse at 50 mg/kg/day, po treated for 5 days measured after day 5 post last dose by ELISA; assay type: functional, organism-based; how it was run: as §2

Compound: Oc1ccc(OC(=S)Nc2ccc(Oc3ccc(C(Cl)(Cl)Cl)cc3)cc2)cc1
IC50 (Schistosoma japonicum [1]): 7.98 µg/mL (≈ 17.5 µM) | IC50 (Schistosoma japonicum [2]): 13.5 µg/mL (≈ 29.8 µM) | Activity (Schistosoma japonicum [3]): Active | Activity (Schistosoma haematobium): inactive | Activity (Schistosoma mansoni): inactive | logP [4]: 6.84 | pKa [5]: 9.24 | Activity (Schistosoma japonicum [6]): Active | Activity (Schistosoma japonicum [7]): Active | Activity (Schistosoma japonicum [8]): Active | Activity (Schistosoma japonicum [9]): Active | Activity (Schistosoma japonicum [10]): Active | Activity (Schistosoma japonicum [11]): Active | Activity (Schistosoma japonicum [12]): Active | Activity (Schistosoma japonicum [13]): Active | Activity (Schistosoma japonicum [14]): Active | Activity (Schistosoma japonicum [15]): Active | Activity (Schistosoma japonicum [16]): Active | Activity (Schistosoma japonicum [17]): inactive | Activity (Schistosoma japonicum [18]): Active | Activity (Schistosoma japonicum [19]): inactive | Activity (Schistosoma japonicum [20]): Active | Activity (Schistosoma japonicum [21]): inactive | Activity (Schistosoma japonicum [22]): Active | LD50 at 120 h [23]: > 500 mg/kg

Compound: CC(=O)Nc1ccc(OC(=S)Nc2ccc(Nc3ccc(C(Cl)(Cl)Cl)cc3)cc2)cc1
IC50 (Schistosoma japonicum [1]): 11.6 µg/mL (≈ 23.4 µM) | IC50 (Schistosoma japonicum [2]): 20.1 µg/mL (≈ 40.6 µM) | logP [4]: 6.07 | pKa [5]: 9.01

Compound: O=[N+]([O-])c1ccc(Nc2ccc(NC(=S)Oc3ccc(O)cc3)cc2)cc1
IC50 (Schistosoma japonicum [1]): 6.42 µg/mL (≈ 16.8 µM) | IC50 (Schistosoma japonicum [2]): 8.05 µg/mL (≈ 21.1 µM) | Activity (Schistosoma japonicum [3]): Active | Activity (Schistosoma haematobium): inactive | Activity (Schistosoma mansoni): inactive | logP [4]: 4.54 | pKa [5]: 9.22 | Activity (Schistosoma japonicum [6]): Active | Activity (Schistosoma japonicum [7]): Active | Activity (Schistosoma japonicum [8]): Active | Activity (Schistosoma japonicum [9]): Active | Activity (Schistosoma japonicum [10]): Active | Activity (Schistosoma japonicum [11]): Active | Activity (Schistosoma japonicum [12]): Active | Activity (Schistosoma japonicum [13]): Active | Activity (Schistosoma japonicum [14]): Active | Activity (Schistosoma japonicum [24]): Active | Activity (Schistosoma japonicum [15]): Active | Activity (Schistosoma japonicum [16]): inactive | Activity (Schistosoma japonicum [17]): Active | Activity (Schistosoma japonicum [18]): inactive | Activity (Schistosoma japonicum [19]): inactive | Activity (Schistosoma japonicum [20]): inactive | Activity (Schistosoma japonicum [21]): inactive | Activity (Schistosoma japonicum [22]): inactive | LD50 at 120 h [23]: 280 mg/kg

Compound: CC(=O)Nc1ccc(OC(=S)Nc2ccc(Oc3ccc([N+](=O)[O-])cc3)cc2)cc1
IC50 (Schistosoma japonicum [1]): 8.24 µg/mL (≈ 19.5 µM) | IC50 (Schistosoma japonicum [2]): 14.1 µg/mL (≈ 33.3 µM) | logP [4]: 4.81 | pKa [5]: 9.04

Compound: Oc1ccc(OC(=S)Nc2ccc(Nc3ccc(C(Cl)(Cl)Cl)cc3)cc2)cc1
IC50 (Schistosoma japonicum [1]): 7.35 µg/mL (≈ 16.2 µM) | IC50 (Schistosoma japonicum [2]): 12.4 µg/mL (≈ 27.3 µM) | Activity (Schistosoma japonicum [3]): Active | Activity (Schistosoma haematobium): inactive | Activity (Schistosoma mansoni): inactive | logP [4]: 6.79 | pKa [5]: 9.23 | Activity (Schistosoma japonicum [6]): Active | Activity (Schistosoma japonicum [7]): inactive | Activity (Schistosoma japonicum [8]): Active | Activity (Schistosoma japonicum [10]): Active | Activity (Schistosoma japonicum [12]): Active | Activity (Schistosoma japonicum [15]): Active | Activity (Schistosoma japonicum [17]): Active | Activity (Schistosoma japonicum [19]): Active | Activity (Schistosoma japonicum [21]): Active | LD50 at 120 h [23]: > 500 mg/kg

Compound: O=C(C1CCCCC1)N1CC(=O)N2CCc3ccccc3C2C1 (stereo not drawn) [PRAZIQUANTEL]
IC50 (Schistosoma japonicum [1]): 6.33 µg/mL (≈ 20.3 µM) | IC50 (Schistosoma japonicum [2]): 7.98 µg/mL (≈ 25.5 µM) | Activity (Schistosoma japonicum [6]): Active | Activity (Schistosoma japonicum [7]): Active | Activity (Schistosoma japonicum [8]): Active | Activity (Schistosoma japonicum [9]): Active | Activity (Schistosoma japonicum [10]): Active | Activity (Schistosoma japonicum [11]): Active | Activity (Schistosoma japonicum [12]): Active | Activity (Schistosoma japonicum [13]): Active | Activity (Schistosoma japonicum [14]): Active | Activity (Schistosoma japonicum [24]): Active | Activity (Schistosoma japonicum [15]): Active | Activity (Schistosoma japonicum [16]): Active | Activity (Schistosoma japonicum [17]): inactive | Activity (Schistosoma japonicum [18]): inactive | Activity (Schistosoma japonicum [19]): inactive | Activity (Schistosoma japonicum [20]): inactive | Activity (Schistosoma japonicum [21]): inactive | Activity (Schistosoma japonicum [22]): inactive | LD50 at 120 h [23]: > 500 mg/kg

More lines, main results first:

IC50 (Schistosoma japonicum [2]): 31.9 µg/mL (≈ 75.6 µM) | logP [4]: 6.66 | pKa [5]: 9.22
Compound: Oc1ccc(OC(=S)Nc2ccc(Sc3ccc(C(F)(F)F)cc3)cc2)cc1
IC50 (Schistosoma japonicum [1]): 16.6 µg/mL (≈ 39.3 µM)

IC50 (Schistosoma japonicum [2]): 33.7 µg/mL (≈ 72.8 µM) | logP [4]: 5.96 | pKa [5]: 9.02
Compound: CC(=O)Nc1ccc(OC(=S)Nc2ccc(Sc3ccc(C(F)(F)F)cc3)cc2)cc1
IC50 (Schistosoma japonicum [1]): 19 µg/mL (≈ 41.1 µM)

IC50 (Schistosoma japonicum [2]): 20 µg/mL (≈ 44.9 µM) | logP [4]: 5.32 | pKa [5]: 9.05
Compound: CC(=O)Nc1ccc(OC(=S)Nc2ccc(Nc3ccc(C(F)(F)F)cc3)cc2)cc1
IC50 (Schistosoma japonicum [1]): 11.2 µg/mL (≈ 25.1 µM)

IC50 (Schistosoma japonicum [2]): 18.3 µg/mL (≈ 36.9 µM) | logP [4]: 6.16 | pKa [5]: 9.02
Compound: CC(=O)Nc1ccc(OC(=S)Nc2ccc(Oc3ccc(C(Cl)(Cl)Cl)cc3)cc2)cc1
IC50 (Schistosoma japonicum [1]): 10.2 µg/mL (≈ 20.6 µM)
